# Values joined by “and” are separate entries in the source; they are usually repeats but may differ in a detail not shown here. Equal values may be shown once.
# Legend:
# HT-29 = test: Cytotoxic effect against human colon carcinoma cell line (HT-29); type: functional, cell-based
# In short: (§1)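 MTT assay on cells in log-phase growth, seeded at 2.5 × 10³ cells/well and kept at 37 °C in 5% CO₂. Compounds were added 24 h after seeding as serial PBS dilutions of a […] DMSO stock. After 72 h exposure, MTT was added for 4 h, then DMSO; absorbance read at 570 nm. At least three experiments; IC50 taken from the mean % absorbance versus concentration.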
# HeLa = test: Cytotoxic effect against human cervical carcinoma cell line (HeLa); type: functional, cell-based; in short: as §1
# [1] = Inhibitory concentration against CDK1/Cyclin B complex from Marthasterias glacialis M-phase oocytes; type: cell-based; settings: oocyte
# PC-3 = test: Cytotoxic effect against human prostate carcinoma cell line (PC-3); type: functional, cell-based; in short: as §1
SMILES,IC50 [1],IC50 (HT-29) [µM],IC50 (HeLa) [µM],IC50 (PC-3) [µM]
CC(C)(C)c1ccc(-c2[nH]nc3nnc(N)c-3c2-c2ccc(C(C)(C)C)cc2)cc1,> 50 µM,8.5,8.78,
Nc1[nH]nc2nnc(-c3ccc(C(F)(F)F)cc3)c(-c3ccc(C(F)(F)F)cc3)c12,> 50 µM,> 100,> 100,
COc1ccc(-c2[nH]nc3nnc(N)c-3c2-c2ccc(OC)cc2)cc1,15 µM,> 100,> 100,> 100
Nc1ccc(-c2[nH]nc3nnc(N)c-3c2-c2ccc(N)cc2)cc1,> 50 µM,10.5,> 100,
Nc1[nH]nc2nnc(-c3ccco3)c(-c3ccco3)c12,1.5 µM,> 100,> 100,
Cc1n[nH]c2nnc(N)c-2c1C,> 50 µM,> 100,> 100,
NNc1[nH]nc2nnc(-c3ccccc3)c(-c3ccccc3)c12,8.5 µM,,,
CCNC(=O)Nc1[nH]nc2nnc(-c3ccco3)cc12,8.8 µM,,,
Nc1[nH]nc2nnc(-c3ccco3)cc12,5.3 µM,> 100,> 100,> 100
CCNC(=O)Nc1[nH]nc2nnc(-c3ccccc3)c(-c3ccccc3)c12,7.5 µM,> 100,60.4,> 100
CC/N=C(\S)Nc1[nH]nc2nnc(-c3ccco3)cc12,> 100 µM,,,

# Second part, led by results:
IC50 [1],SMILES,IC50 (HT-29) [µM],IC50 (HeLa) [µM],IC50 (PC-3) [µM]
> 50 µM,Nc1[nH]nc2nnc(-c3ccccn3)c(-c3ccccn3)c12,73,> 100,
> 50 µM,Oc1[nH]nc2nnc(-c3ccccc3)c(-c3ccccc3)c12,> 100,> 100,> 100
> 50 µM,Cc1n[nH]c2nnc(N)c-2c1-c1ccccc1,> 100,88.3,72.4
> 50 µM,Nc1[nH]nc2nnc(-c3ccc(-c4ccccc4)cc3)c(-c3ccc(-c4ccccc4)cc3)c12,> 100,> 100,
> 50 µM,Nc1nn(CCOCCO)c2nnc(-c3ccccc3)c(-c3ccccc3)c12,> 100,> 100,> 100
9 µM,O=C(Nc1ccccc1)Nc1[nH]nc2nnc(-c3ccccc3)c(-c3ccccc3)c12,> 100,2.93,> 100
> 50 µM,CC(=O)Nc1nn(C(C)=O)c2nnc(-c3ccccc3)c(-c3ccccc3)c12,> 100,> 100,> 100
> 50 µM,Nc1[nH]nc2nnc(-c3ccc([N+](=O)[O-])cc3)c(-c3ccc([N+](=O)[O-])cc3)c12,> 100,> 100,
3 µM and 6.1 µM,Nc1n[nH]c2nnc(-c3ccccc3)c(-c3ccccc3)c12,> 100,> 100,> 100
> 50 µM,Nc1nn(COCCO)c2nnc(-c3ccccc3)c(-c3ccccc3)c12,> 100,> 100,> 100
> 50 µM,CC(=O)Nc1[nH]nc2nnc(-c3ccccc3)c(-c3ccccc3)c12,> 100,> 100,> 100
> 50 µM,Nc1n[nH]c2nnc(-c3ccccc3)cc12,80.8,> 100,
> 50 µM,Nc1nn(Cc2ccccc2)c2nnc(-c3ccccc3)c(-c3ccccc3)c12,> 100,> 100,> 100
> 50 µM,CC(=O)n1nc(N)c2c(-c3ccccc3)c(-c3ccccc3)nnc21,> 100,> 100,> 100

# Reference: ChEMBL document CHEMBL1140371, “Pyrazolo[3,4-c]pyridazines as novel and selective inhibitors of cyclin-dependent kinases” (J Med Chem, 2005)
